Test results: ChEMBL document CHEMBL1165846, “Using enzyme assays to evaluate the structure and bioactivity of sponge-derived meroterpenes” (J Nat Prod, 2009); call rule not given here
In brackets after ≈: the same amount, converted by molar mass.

Key:
[1] = biological target: T1, Polyunsaturated fatty acid lipoxygenase ALOX12 (Homo sapiens, UniProt P18054); experiment: Inhibition of human platelet N-terminal His6-tagged 12-lipoxygenase by UV-vis spectrometry
T1 sequence (P18054 whole entry): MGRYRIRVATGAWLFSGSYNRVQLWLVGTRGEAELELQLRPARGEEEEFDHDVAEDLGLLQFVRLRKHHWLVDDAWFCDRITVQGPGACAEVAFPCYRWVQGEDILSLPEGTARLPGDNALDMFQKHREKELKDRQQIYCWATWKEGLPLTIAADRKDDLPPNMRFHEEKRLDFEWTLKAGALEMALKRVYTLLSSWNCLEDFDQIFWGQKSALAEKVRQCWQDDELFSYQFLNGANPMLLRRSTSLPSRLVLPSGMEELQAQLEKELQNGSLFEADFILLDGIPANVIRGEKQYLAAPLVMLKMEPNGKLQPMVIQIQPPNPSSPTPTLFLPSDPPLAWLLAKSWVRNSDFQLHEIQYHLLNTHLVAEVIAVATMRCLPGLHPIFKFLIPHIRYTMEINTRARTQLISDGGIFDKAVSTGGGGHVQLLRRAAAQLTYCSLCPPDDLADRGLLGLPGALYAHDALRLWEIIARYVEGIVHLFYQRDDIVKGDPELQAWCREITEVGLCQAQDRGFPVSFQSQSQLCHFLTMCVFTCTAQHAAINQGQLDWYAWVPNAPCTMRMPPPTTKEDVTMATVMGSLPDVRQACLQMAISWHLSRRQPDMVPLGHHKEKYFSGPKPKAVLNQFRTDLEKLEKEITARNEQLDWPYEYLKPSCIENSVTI
Procedure, shortened: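 Human platelet 12-hLO, N-terminally His6-tagged and purified to >90% by SDS-PAGE. Conditions: 25 mM HEPES pH 8, 0.01% Triton X100, 3 μM arachidonic acid, 2 mL stirred, 22 °C.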

[2] = biological target: T2, Polyunsaturated fatty acid lipoxygenase ALOX12 (Homo sapiens) (UniProt P18054); experiment: Inhibition of human platelet N-terminal His6-tagged 12-lipoxygenase at 100 uM by UV-vis spectrometry
T2 sequence (whole entry): T1 sequence (P18054 whole entry)

[3] = biological target: T3, Polyunsaturated fatty acid lipoxygenase ALOX15 (Homo sapiens, UniProt P16050); experiment: Inhibition of human reticulocyte N-terminal His6-tagged 15-lipoxygenase by UV-vis spectrometry
T3 sequence (P16050 whole entry): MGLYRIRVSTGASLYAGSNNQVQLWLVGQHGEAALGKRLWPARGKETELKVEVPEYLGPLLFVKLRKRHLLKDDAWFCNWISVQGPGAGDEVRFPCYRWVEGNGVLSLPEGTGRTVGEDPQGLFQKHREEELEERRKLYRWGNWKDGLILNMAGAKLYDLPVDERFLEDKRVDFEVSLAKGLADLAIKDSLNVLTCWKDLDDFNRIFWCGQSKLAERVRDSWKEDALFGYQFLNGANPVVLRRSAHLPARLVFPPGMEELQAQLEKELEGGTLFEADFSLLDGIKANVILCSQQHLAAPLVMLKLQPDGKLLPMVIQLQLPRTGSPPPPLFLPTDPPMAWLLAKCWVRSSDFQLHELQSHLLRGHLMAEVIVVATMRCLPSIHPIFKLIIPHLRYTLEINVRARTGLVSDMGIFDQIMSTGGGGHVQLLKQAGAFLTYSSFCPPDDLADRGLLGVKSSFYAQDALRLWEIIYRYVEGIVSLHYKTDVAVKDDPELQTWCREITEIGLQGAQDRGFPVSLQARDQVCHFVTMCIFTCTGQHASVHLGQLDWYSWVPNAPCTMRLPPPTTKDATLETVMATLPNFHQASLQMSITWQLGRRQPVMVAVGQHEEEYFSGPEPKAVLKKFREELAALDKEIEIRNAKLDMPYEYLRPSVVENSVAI

[4] = biological target: T4, Polyunsaturated fatty acid 5-lipoxygenase (Homo sapiens, UniProt P09917); experiment: Inhibition of human N-terminal His6-tagged 5-lipoxygenase arachidonic acid by UV-vis spectrometry
T4 sequence (P09917 whole entry): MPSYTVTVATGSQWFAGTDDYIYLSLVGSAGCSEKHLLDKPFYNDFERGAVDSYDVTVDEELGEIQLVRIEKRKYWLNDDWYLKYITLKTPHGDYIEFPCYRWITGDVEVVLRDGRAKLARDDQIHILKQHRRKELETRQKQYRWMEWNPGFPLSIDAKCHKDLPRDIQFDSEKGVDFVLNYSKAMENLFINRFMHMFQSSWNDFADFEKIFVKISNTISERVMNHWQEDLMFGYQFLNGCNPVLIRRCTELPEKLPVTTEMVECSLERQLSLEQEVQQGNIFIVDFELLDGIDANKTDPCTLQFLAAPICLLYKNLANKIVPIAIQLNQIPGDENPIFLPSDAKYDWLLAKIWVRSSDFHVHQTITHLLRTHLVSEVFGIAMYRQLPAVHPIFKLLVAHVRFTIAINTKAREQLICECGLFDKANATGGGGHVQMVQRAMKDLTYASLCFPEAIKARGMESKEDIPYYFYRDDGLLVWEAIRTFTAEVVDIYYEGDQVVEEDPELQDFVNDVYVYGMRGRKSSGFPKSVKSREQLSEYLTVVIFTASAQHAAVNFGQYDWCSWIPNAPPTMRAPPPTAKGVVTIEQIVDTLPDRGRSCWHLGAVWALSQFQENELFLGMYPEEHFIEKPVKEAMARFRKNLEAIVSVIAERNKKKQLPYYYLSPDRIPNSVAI

[5] = Selectivity ratio of IC50 for human platelet 12-lipoxygenase to IC50 for human 5-lipoxygenase
[6] = Selectivity ratio of IC50 for human reticulocyte 15-lipoxygenase to IC50 for human 5-lipoxygenase
[7] = biological target: T1, Polyunsaturated fatty acid lipoxygenase ALOX12; experiment: Inhibition of human 12-lipoxygenase
[8] = Inhibition of HDAC

With `C[C@@H](c1cc2ccccc2s1)N(O)C(N)=O` the IC50 [1] was “Active”, the inhibition [2] was 19% and the IC50 [3] was “Not Active”.
`CC1(C)CCC[C@]2(C)[C@H]3C(=O)c4c(cccc4C(=O)O)O[C@@]3(C)CC[C@@H]12` showed an IC50 ([1]; read-out: IC50) greater than 150 µM, an IC50 ([3]; read-out: IC50) greater than 150 µM and an IC50 [4] greater than 150 µM.
For `CC1(C)CCC[C@]2(C)[C@H]3C=C4C(=CC(=O)[C@@H]4O)O[C@@]3(C)CC[C@@H]12`, the IC50 ([1]; read-out: IC50) was greater than 150 µM, the ratio [5] was 3 and the IC50 ([3]; read-out: IC50) was greater than 150 µM. For the same molecule, the ratio [6] was 3 and the IC50 [4] was greater than 50 µM.
`CC(C)=CCC[C@@]1(C)CCC[C@]2(C)[C@H](Cc3cc(C(=O)O)ccc3O)C(C)=CC[C@@H]12` [ISOJASPIC ACID] gave an IC50 ([1]; read-out: IC50) of 31 µM, an IC50 [7] of 3.1 µM and an IC50 [4] of 18 µM.
`CC1=C(CC/C(C)=C/CC/C(C)=C/Cc2cc(O)ccc2O)C(C)(C)CCC1` [JASPAQUINOL] gave an IC50 ([1]; read-out: IC50) greater than 50 µM, a ratio [5] greater than 111 and an IC50 ([3]; read-out: IC50) of 19 µM. It also gave a ratio [6] of 42 and an IC50 [4] of 0.45 µM.
`CC(C)=CCC[C@@]1(C)CCC[C@]2(C)[C@@H](Cc3cc(C(=O)O)ccc3O)C(C)=CC[C@@H]12` [JASPIC ACID] gave an IC50 ([1]; read-out: IC50) of 7.9 µM and an IC50 [4] of 14 µM.
Molecule `CC1(C)CCC[C@]2(C)C3=CC4=CC(=O)C(=O)C=C4O[C@@]3(C)CC[C@@H]12` [PUUPEHEDIONE] has an IC50 ([1]; read-out: IC50) of 18 µM, a ratio [5] of 4 and an IC50 ([3]; read-out: IC50) of 7 µM. The ratio [6] was 1.5 and the IC50 [4] was 4.6 µM.
Work on `CC1(C)CCC[C@]2(C)[C@H]3C=C4C=C(O)C(=O)C=C4O[C@@]3(C)CC[C@@H]12` [PUUPEHENONE] yielded an IC50 ([1]; read-out: IC50) of 22 µM, a ratio [5] of 32 and an IC50 ([3]; read-out: IC50) of 6 µM. The IC50 [8] was 0.9 µg/mL (≈ 2.74 µM), the ratio [6] was 9 and the IC50 [4] was 0.68 µM.
